Assay outcomes from PubChem.
Only a sample is shown.
HKDC1 act – HKDC1 hexokinase activators, primary screen, biochemical, fluorescence, uHTS; Q2TB90; recombinant HKDC1, G6PDH/diaphorase resazurin fluorescence; active compounds read low; activity change, negative = activation, % at 20 µM; 0.056% of 340,000 active; AID 493187, 2011;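 active means activation of 40% or more at 20 µM, a change of -40% or lower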
Target sequence (Q2TB90 whole entry, looked up): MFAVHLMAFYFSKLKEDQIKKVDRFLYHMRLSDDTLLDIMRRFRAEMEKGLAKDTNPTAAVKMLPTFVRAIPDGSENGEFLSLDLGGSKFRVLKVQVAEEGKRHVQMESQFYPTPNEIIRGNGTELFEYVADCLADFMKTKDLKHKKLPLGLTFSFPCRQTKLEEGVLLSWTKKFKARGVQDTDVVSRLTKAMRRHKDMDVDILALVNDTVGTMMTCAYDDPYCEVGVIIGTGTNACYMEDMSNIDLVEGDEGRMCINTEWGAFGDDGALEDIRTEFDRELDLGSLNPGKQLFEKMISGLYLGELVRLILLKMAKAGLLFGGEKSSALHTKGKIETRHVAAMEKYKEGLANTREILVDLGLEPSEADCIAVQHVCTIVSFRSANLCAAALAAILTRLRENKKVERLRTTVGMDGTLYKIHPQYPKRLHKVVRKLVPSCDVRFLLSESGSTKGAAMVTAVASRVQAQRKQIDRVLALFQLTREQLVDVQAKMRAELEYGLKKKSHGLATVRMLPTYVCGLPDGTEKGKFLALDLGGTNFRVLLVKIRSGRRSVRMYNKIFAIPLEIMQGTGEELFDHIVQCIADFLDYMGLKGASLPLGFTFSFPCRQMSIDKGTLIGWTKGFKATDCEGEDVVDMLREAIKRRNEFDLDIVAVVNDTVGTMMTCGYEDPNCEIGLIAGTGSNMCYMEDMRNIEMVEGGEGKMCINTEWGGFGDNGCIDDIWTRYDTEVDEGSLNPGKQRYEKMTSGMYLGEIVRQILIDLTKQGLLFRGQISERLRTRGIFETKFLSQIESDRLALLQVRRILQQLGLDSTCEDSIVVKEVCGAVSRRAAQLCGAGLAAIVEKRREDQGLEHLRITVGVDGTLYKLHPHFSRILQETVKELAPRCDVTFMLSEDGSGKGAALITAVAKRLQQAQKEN
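Dosing: single compound dose of 20 µM, 1% DMSO final / Test system: in-house human HKDC1 enzyme, G6PDH and diaphorase coupling enzymes / Quantity: 5 µg/mL HKDC1 final / Incubation: enzyme reaction 90 min, room temperature, in dark / Buffer or medium: pH 8.0 Tris with MgCl2 / Detection: coupled resazurin-to-resorufin fluorescence, Ex 525/Em 613 nm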
* hit, by the source's call.

SMILES | HKDC1 act
N#CC(C#N)=Cc1cc2ccccc2nc1N1CCCCC1 | 38
CN(C)c1ccc(C=c2c3cc(O)ccc3n3c2cc(-c2ccccc2)[n+]3C)cc1 | 56
CCOC(=O)C1=C(O)c2ccccc2C(=O)/C1=C\c1ccc(CC)cc1 | 59
Cc1cc(C)c(S(=O)(=O)Nc2cc(SCC(=O)O)c(O)c3ccccc23)cc1C | 54
CCN(CC)c1ccc(C(=C2C=CC(=[N+](CC)CC)C=C2)c2ccc(N(CC)CC)cc2)cc1 | 54
Cn1cnnc1SC1c2cccc3cccc(c23)C1NS(=O)(=O)c1ccccc1 (stereo not given) | -49*
CCC(C)C(N)C1=NC(C(=O)N[C@@H](CC(C)C)C(=O)N[C@H](CCC(=O)[O-])C(=O)N[C@H](C(=O)N[C@H]2CCCCNC(=O)[C@H](CC(N)=O)NC(=O)[C@@H](CC(=O)[O-])NC(=O)[C@H](Cc3cnc[nH]3)NC(=O)[C@@H](Cc3ccccc3)NC(=O)[C@H]([C@@H](C)CC)NC(=O)[C@@H](CCCN)NC2=O)[C@@H](C)CC)CS1.[Zn+2] (stereo not given in full) | 92
COc1cc(/C=C(\C#N)c2nc3ccc(C)cc3[nH]2)cc([N+](=O)[O-])c1O | 41
O=C(/C=C/Sc1ccccc1)c1ccccc1 | 36
COCC(=O)OC1CCn2c1nc1c2C(=O)C(C)=C(NC(C)=O)C1=O (stereo not given) | 68
COc1ccc(NC(=O)c2cc3ccccc3cc2O)cc1 | 38
COc1ccc(C2=NNC(=Nc3cc(S(=O)(=O)N(C)C)ccc3C)SC2)c(OC)c1 | -125*
O=C(O)c1cc(O)c2c(c1)[C@H]([C@H]1c3cc(C(=O)O)cc(O)c3C(=O)c3c(O[C@@H]4O[C@H](CO)[C@@H](O)[C@H](O)[C@H]4O)cccc31)c1cccc(OC3O[C@H](CO)[C@@H](O)[C@H](O)[C@H]3O)c1C2=O (stereo not given in full) | 87
CCCCN(CCCC)C(=S)N/N=C/c1c(C)[nH]n(-c2ccccc2)c1=O | -41*
CCCCC(=O)NC(c1ccc(N(CC)CC)cc1)c1ccc2cccnc2c1O (stereo not given) | -46*
COc1cc(/C=C2\SC(=Nc3ccc(Cl)c(C(=O)O)c3)NC2=O)c(Br)c(Br)c1O | 40
Nc1ccc(N)c(C(=O)O)c1 | 36
[S-]c1nnc(-c2ccc(Br)cc2)n1-c1ccccc1.[Zn+2] | 49
CCc1ccc(S(=O)(=O)/N=C2/C=C(Sc3ncn[nH]3)C(=O)c3ccccc32)cc1 | 71
COc1ccccc1Nc1ccc2c(O)cc(S(=O)(=O)O)cc2c1 | 38
O=C(O)COc1ccc(/C=N/NC(=O)c2ccc(-c3csc(Nc4ccc(Cl)cc4)n3)cc2)cc1 | 76
CSc1nc(N(C)CCO)c2sc3nc(-c4ccco4)c4c(c3c2n1)CCC4 | 47
O=C(NNC(=O)c1cccnc1)NC1CCCCC1 | -60*
O=C(O)c1ccccc1NS(=O)(=O)c1ccc(N/N=C/c2cccc(O)c2O)c([N+](=O)[O-])c1 | 36
O=C1C(Cl)=C(NCCc2ccccc2)C(=O)c2ccccc21 | 53
SMILES | HKDC1 act
CC(=O)n1cc(N(C(=O)CCl)c2ccc([N+](=O)[O-])cc2)c2ccccc21 | 48
COC(=O)c1cc(=O)n(Cc2ccc(OC)cc2)c(=NCc2ccc(OC)cc2)s1 | -43*
CCC(c1ccccc1)C(CC)c1cc(O)c(O)c(O)c1 (stereo not given) | 42
O=C1C=C(NCc2ccccc2)c2ccccc2C1=O | 80
CCc1ccc(C2=NNC(=Nc3cccc(S(=O)(=O)N(C)C)c3)SC2)cc1 | -177*
O=C1C=C(Nc2ccc(F)cc2)c2ccccc2C1=O | 42
O=C1C(O)=CC(=C(c2ccccc2)c2ccccc2)c2ccccc21 | 78
Cc1ccc(NC2=C/C(=N\S(=O)(=O)c3cccs3)c3ccccc3C2=O)c(C)c1 | 40
COC1=CC(=O)C=C(OC)C1=O | 66
O=C(NN1CCOCC1)c1ccc(Cl)c([N+](=O)[O-])c1 | 36
COC(=O)CCC(=O)Nc1sc(Cc2ccccc2)c(C)c1C(N)=O | -44*
COc1ccc(-c2nc3c(c(=O)n(C)c(=O)n3C)n2CC2CC(c3ccccc3)=NO2)cc1OC (stereo not given) | -48*
C=CCOc1ccc(C=NNc2ccc(S(=O)(=O)Nc3ccccc3C(=O)O)cc2[N+](=O)[O-])cc1OC | 51
O=C1C(Cl)=C(N2CCCCC2)C(=O)C(Cl)=C1c1cnc(N2CCCCC2)s1 | 70
O=C1C(Nc2ccc(O)cc2)=C/C(=N/S(=O)(=O)c2cccs2)c2ccccc21 | 60
N#Cc1ccc(CSc2nnc(NC(=O)c3ccc4ncsc4c3)s2)cc1 | 51
Cc1nc2sc3c(NCc4ccco4)ncnc3c2c2c1COC(C)(C)C2 | 35
O=C(O)CSc1cc(NS(=O)(=O)c2ccc(Cl)cc2)c2ccccc2c1O | 65
CC1(C)C(=O)Nc2ccccc2N1C(=O)COC(=O)c1cc(Cl)cc(Cl)c1 | -41*
Cc1nc2c(c(=O)c3ccccc3n2C)c(=O)n1-c1ccc(F)cc1 | 51
Cc1ccccc1NC(=S)N/N=C/c1ccc(O)cc1O | -42*
COc1ccc(C(=O)c2coc3c2C(=O)C(=O)c2ccccc2-3)cc1 | 61
O=C(C1=C(c2ccccc2)C(=O)c2ccccc2C1=O)c1ccccc1 | 58
C[n+]1c2cc(N)ccc2cc2ccc(N)cc21 | 44
COc1ccc(CN2C(=O)c3cccnc3C2O)cc1 (stereo not given) | 41
SMILES | HKDC1 act
O=C(O)CSc1cc(NS(=O)(=O)c2ccc(Br)cc2)c2ccccc2c1O | 59
O=C(CSc1n[nH]c(=O)[nH]c1=O)Nc1ccc2c(c1)C(=O)c1ccccc1C2=O | 52
COc1ccc(N(CCCN2C(=O)c3cccc4cccc(c34)C2=O)C(=O)c2cccnc2)cc1 | 36
COc1cc(/C=C2\SC(c3ccc(C)cc3)=NC2=O)cc(OC)c1O | 48
Oc1ccc2ccccc2c1C=NC1CCCCC1 | 35
CNc1sc(C(=O)c2ccc(F)cc2)c(N)c1-c1nc2ccccc2s1 | -45*
Cc1ccc(C2=NN=C(NC(=O)CSc3nncn3C)SC2)cc1 | -144*
Cc1nnc(N=c2ssnc2Cl)o1 | -88*
CN(C)c1ncc(C2=C(Cl)C(=O)C(N3CCCC3)=C(Cl)C2=O)s1 | 35
Cc1cccc(N=C2NN=C(c3c(C)[nH]c4ccccc34)CS2)c1 | -41*
COc1cc(OC)cc(C(=O)NC(=S)NNC(=O)c2cnccn2)c1 | -42*
NC1=CC(=O)C(=O)c2ccccc21 | 49
COc1ccccc1C1=NNC(=Nc2cccc(S(=O)(=O)N(C)C)c2)SC1 | -202*
CC(=O)C1=C(c2ccc(Br)cc2)C(=O)c2ccccc2C1=O | 83
O=C(Nc1ccc2nc(-c3ccco3)c(-c3ccco3)nc2c1)NC1CC1 | 50
CCCCC(CC)CN=C(N)NC(N)=NCCCCCCN=C(N)NC(N)=NCC(CC)CCCC (stereo not given) | 42
Cc1ccccc1NC1=C/C(=N\S(=O)(=O)c2ccc(C(=O)O)cc2)c2ccccc2C1=O | 70
Cn1c2ccccc2c(=O)c2c(=O)n(-c3ccc(F)cc3)c(-c3cccs3)nc21 | 68
CC1=C(SCc2ccccc2)C(=O)c2ccccc2C1=O | 44
CN(C)Cc1cc(O)c(CN(C)C)cc1O | 47
CCOC(=O)/C(=C\c1cccnc1)C(=O)c1cc(C(C)=O)c(Nc2ccccc2)s1 | 42
Nc1nc(N2CCN(c3ccccn3)CC2)nc2ccccc12 | -58*
Cc1n[nH]c(=O)c2c(NC(=O)CSc3nnc(C4CC4)n3C)oc(C)c12 | 40
Cc1ccccc1Nc1nc(N)nc(CSc2nnc3sc4ccccc4n23)n1 | 36
Cc1ccc(C(=O)ONc2ccc(N=NC(=O)c3ccccc3O)cc2)cc1 | 65
Cc1ccccc1/C=C/C(=O)c1ccc([N+](=O)[O-])o1 | 46
